Results on 30 compounds are retold here after ChEMBL document CHEMBL3621051, “Design and synthesis of 4-benzyl-1-(2H)-phthalazinone derivatives as novel androgen receptor antagonists” (Eur J Med Chem, 2015).

The target in one assay is T1, Androgen receptor (Homo sapiens, UniProt P10275).
T1 sequence (P10275 whole entry): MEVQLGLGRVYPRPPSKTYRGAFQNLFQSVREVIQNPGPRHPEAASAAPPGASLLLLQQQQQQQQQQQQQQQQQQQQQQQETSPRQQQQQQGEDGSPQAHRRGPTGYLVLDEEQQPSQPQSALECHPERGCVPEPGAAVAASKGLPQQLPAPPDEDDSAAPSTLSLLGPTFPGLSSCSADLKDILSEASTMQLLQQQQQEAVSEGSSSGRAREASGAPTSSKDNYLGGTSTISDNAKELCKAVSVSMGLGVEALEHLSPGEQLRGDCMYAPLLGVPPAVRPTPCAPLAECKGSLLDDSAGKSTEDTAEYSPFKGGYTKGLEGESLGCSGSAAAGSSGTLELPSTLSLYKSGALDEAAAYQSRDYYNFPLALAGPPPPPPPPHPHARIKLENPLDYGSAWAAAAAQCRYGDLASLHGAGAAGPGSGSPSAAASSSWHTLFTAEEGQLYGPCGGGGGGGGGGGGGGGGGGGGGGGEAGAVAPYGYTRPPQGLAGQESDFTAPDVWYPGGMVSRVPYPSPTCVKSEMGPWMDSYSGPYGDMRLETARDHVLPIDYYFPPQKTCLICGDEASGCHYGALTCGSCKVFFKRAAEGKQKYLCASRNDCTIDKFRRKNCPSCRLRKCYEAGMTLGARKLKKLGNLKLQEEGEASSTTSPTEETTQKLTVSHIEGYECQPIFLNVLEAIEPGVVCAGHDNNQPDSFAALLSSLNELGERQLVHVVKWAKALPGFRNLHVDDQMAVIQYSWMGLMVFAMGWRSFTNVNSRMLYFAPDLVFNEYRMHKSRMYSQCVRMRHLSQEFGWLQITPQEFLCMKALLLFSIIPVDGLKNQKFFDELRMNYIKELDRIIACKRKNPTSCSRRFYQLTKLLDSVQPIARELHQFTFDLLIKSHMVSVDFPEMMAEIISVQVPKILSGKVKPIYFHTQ
The experiment in a line: Displacement of [3H]-DHT from human GST fused AR-LBD (627 to 919 amino acids) transfected in Escherichia coli HB 101 after 15 hrs by liquid scintillation counting assay. Put shortly: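 Crude sonicated lysate in TEGDM was diluted to 0.3-0.5 mg/mL protein. Incubation was in the dark at 4°C for 15 h with 4 nM [3H]-DHT and 1 µM triamcinolone acetonide (final). Free ligand was removed with dextran/γ-globulin-coated charcoal, and the supernatant counted by liquid scintillation; ≥duplicate.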
A general note: Loss of bound radioactivity is the signal in a displacement assay; it reports binding, not function.

The test system of another assay is PC-3. The experiment in a line: Cytotoxicity against androgen-independent human PC3 cells assessed as inhibition of cell proliferation after 3 days by WST-8 assay. Type of assay: functional, cell-based. A general note: Tetrazolium assays rely on reduction of a dye to a coloured formazan, in cell work by metabolically active cells.
For assay [1], the target named is T2, Androgen receptor (Homo sapiens) (UniProt P10275).
T2 sequence (whole entry): T1 sequence (P10275 whole entry)
The experiment in a line: Agonist activity at wild type AR expressed in […] SC cells assessed as effect on cell proliferation by WST-8 assay. Type of assay: cell-based.

The source made the active and inactive calls. The rule behind the calls is not given here. Bounds are passed on as bounds.

For the compound `O=c1[nH]nc(Cc2c(Cl)ccc(Cl)c2Cl)c2ccccc12`, on Androgen receptor, the IC50 was found to be 56.7 µM. Besides, the inhibition entry in the assay on PC-3 is “inactive”. For the same compound, the result in assay [1] was inactive. `CCNc1ccc(Cc2n[nH]c(=O)c3ccccc23)cc1`: the outcome in assay [1] was inactive. The same measure, in the same setting: under `CCN(CC)c1ccccc1Cc1n[nH]c(=O)c2ccccc12` stands “inactive”; under `CCNc1ccccc1Cc1n[nH]c(=O)c2ccccc12`, “inactive”. The same measure, in the same setting: next, `O=C(Nc1ccc(Cc2n[nH]c(=O)c3ccccc23)cc1)C(F)(F)F`: “inactive”; `O=c1[nH]nc(Cc2ccccc2C(F)(F)F)c2ccccc12`: “inactive”. Same read-out and setting: under `CC(C)(O)C(=O)Nc1ccc([N+](=O)[O-])c(C(F)(F)F)c1` stands “inactive”; under `CN(C)c1ccc(Cc2n[nH]c(=O)c3ccccc23)cc1`, “inactive”; under `CS(=O)(=O)Nc1ccccc1Cc1n[nH]c(=O)c2ccccc12`, “inactive”. At Androgen receptor, `O=c1[nH]nc(Cc2c(Cl)cccc2Cl)c2ccccc12` yielded an IC50 of 10.9 µM. The inhibition entry in the assay on PC-3 was “inactive”. The result in assay [1] was inactive.

As for `CS(=O)(=O)Nc1ccc(Cc2n[nH]c(=O)c3ccccc23)cc1`, the outcome in assay [1] was inactive. As for `O=c1[nH]nc(Cc2c(F)cccc2F)c2ccccc12`, in assay [1], the result was inactive. On the same count and under the same terms, under `COc1ccccc1Cc1n[nH]c(=O)c2ccccc12` stands “inactive”.

As for `O=[N+]([O-])c1ccc(Cc2nnc(O)c3ccccc23)cc1`, the outcome in assay [1] was inactive.

In the case of `CNc1ccccc1Cc1n[nH]c(=O)c2ccccc12`, the outcome in assay [1] was inactive. Consider `Nc1ccc(Cc2n[nH]c(=O)c3ccccc23)cc1`, for which the outcome in assay [1] was inactive. Regarding `Oc1nnc(Cc2ccccc2Cl)c2ccccc12`, on Androgen receptor, the IC50 worked out at 85.4 µM. Further, in the assay on PC-3, the inhibition result was “inactive”. Besides, in assay [1], the result was inactive.

`CC(=O)Nc1ccccc1Cc1n[nH]c(=O)c2ccccc12`: the outcome in assay [1] was inactive. With `O=C(O)c1ccccc1Cc1n[nH]c(=O)c2ccccc12`, the outcome in assay [1] was inactive. With `O=c1[nH]nc(Cc2ccccc2[N+](=O)[O-])c2ccccc12`, on Androgen receptor, the IC50 was over 100 µM. For the same compound, in the assay on PC-3, the inhibition entry is “inactive”. Further, the outcome in assay [1] was inactive. For `CN(C)c1ccccc1Cc1n[nH]c(=O)c2ccccc12`, the outcome in assay [1] was inactive. For `CCN(CC)c1ccc(Cc2n[nH]c(=O)c3ccccc23)cc1`, the result in assay [1] was inactive.

Regarding `CC(=O)Nc1ccc(Cc2n[nH]c(=O)c3ccccc23)cc1`, the result in assay [1] was inactive. For the compound `CNc1ccc(Cc2n[nH]c(=O)c3ccccc23)cc1`, the outcome in assay [1] was inactive. Still for that read-out and setting: next, `O=c1[nH]nc(Cc2ccccc2F)c2ccccc12`: “inactive”. At Androgen receptor, `Cc1cccc(C)c1Cc1n[nH]c(=O)c2ccccc12` gave an IC50 of 84.3 µM. In addition, in the assay with PC-3, the inhibition result is “inactive”. Besides, the outcome in assay [1] was inactive. Take `O=c1[nH]nc(Cc2ccccc2)c2ccccc12`: the outcome in assay [1] was inactive. Same read-out and setting: next, `O=C(Nc1ccccc1Cc1n[nH]c(=O)c2ccccc12)C(F)(F)F`: “inactive”.

Take `Cc1ccccc1Cc1n[nH]c(=O)c2ccccc12`: the result in assay [1] was inactive. In the case of `Nc1ccccc1Cc1n[nH]c(=O)c2ccccc12`, the IC50 at Androgen receptor turned out to be 45.2 µM. The inhibition result in the assay on PC-3 was “inactive”. In assay [1], the result was inactive.

In general, IC50 refers to the concentration needed to halve the response being measured. A lower IC50 goes with greater potency.
